Laboratory results taken from ChEMBL document CHEMBL1127570, “Synthesis and anticonvulsant properties of new benzylpyridazine derivatives” (J Med Chem, 1994).

Experiments:
[1] = test system: Mus musculus; test: Anticonvulsant activity was measured using the maximal electroshock seizure test in mice. protection percentage at 100 mg/kg; assay type: functional; settings: for % protection at 100 mg/kg: Mus musculus
[2] = test system: Mus musculus; test: Locomotor activity in maximal electroshock seizure. - indicates decrease at 100 mg/kg; assay type: functional
[3] = species on record: Mus musculus; test: (§1) Anticonvulsant activity against bicuculline induced seizures in mice; assay type: functional
Outline: (§2)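 Mice given compound 30 min before bicuculline 0.81 mg/kg iv (procedure after Heyer). Protection against clonic seizures recorded. Groups of 10 mice per dose; chi-square with Yates correction.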

[4] = test system: Mus musculus; test: Yohimbine induced seizures by administrating sc and the compound which do not exhibit at least one clonic seizure within 60 min was recorded; Percentage of protection at 150 mg/kg per os.; assay type: functional; settings: route subcutaneous; for ED50: Mus musculus, sc, 1 h
Outline: (§3)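 Compound given 30 min before yohimbine 45 mg/kg sc in mice. Animals without at least one clonic seizure within 60 min count as protected. Chi-square with Yates correction.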

[5] = Protective index is the ratio between TD50 and ED50 values; assay type: functional
Outline: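 Protective index is rotarod TD50 divided by ED50. Both come from oral dosing in mice 30 min before test and are calculated by Litchfield–Wilcoxon.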

[6] = test system: Mus musculus; test: Tested for NMDLA induced seizures and protection against full generalized tonic seizures was recorded; Percentage of protection at 150 mg/kg per os.; assay type: functional; settings: for ED50: Mus musculus, po
Outline: (§4)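 Compounds given 30 min before N-methyl-D,L-aspartate 345 mg/kg sc in mice. Protection against full generalized tonic seizures recorded. Chi-square with Yates correction.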

[7] = test system: Mus musculus; test: Locomotor activity in maximal electroshock seizure+ indicates increase at 100 mg/kg; assay type: functional
[8] = species on record: Mus musculus; test: Anticonvulsant activity in mice using the maximal electroshock seizure test.; assay type: functional
Outline: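 Oral dosing of mice 30 min before maximal electroshock via corneal electrodes. Protection is abolition of the hind limb tonic extensor component.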

[9] = test system: Mus musculus; test: Ability to prevent the tonic extensor component induced by 106.25 mg/kg sc of pentylenetetrazole; Percentage of protection at 100 mg/kg per os.; assay type: functional
Outline: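 Mice dosed orally 30 min before pentylenetetrazole 106.25 mg/kg sc. Protection is block of the tonic extensor component. Groups of 10 mice per dose; chi-square with Yates correction; ED50 by Litchfield–Wilcoxon.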

[10] = Central nervous system toxicity was performed by determining the median toxic dose in the rotarod test; assay type: organism-based; settings: mouse, in vivo
Outline: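 Rotarod neurotoxicity in mice, oral dosing 30 min before assay. Failure to stay 3 min on a 3-cm wooden rod turning at 8 rpm counts as toxic.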

[11] = test system: Mus musculus; test: Tested for the abolition of the hand leg tonic extensor component of the seizure induced by a 0.96 mg/kg sc injection of strychnine; assay type: functional; settings: route subcutaneous
Outline: (§5)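 Mice tested 30 min after compound for abolition of the tonic extensor component from strychnine 0.96 mg/kg sc. Chi-square with Yates correction; ED50 by Litchfield–Wilcoxon.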

[12] = test system: Mus musculus; test: Tested for the abolition of the hand leg tonic extensor component of the seizure induced by a 0.96 mg/kg sc injection of strychnine; Percentage of protection at 100 mg/kg per os.; assay type: functional
Outline: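 Oral dose of 100 mg/kg in mice, 10 per dose, given 30 min before strychnine 0.96 mg/kg sc. Protection means abolition of the hind leg tonic extensor component, given as percentage of animals protected. Chi-square with Yates correction.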

[13] = test system: Mus musculus; test: (§6) Anticonvulsant activity against bicuculline induced seizures in mice; Percentage of protection at 100 mg/kg per os.; assay type: functional
Outline: (§7)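 Mice, 10 per dose. Test drug given 30 min before bicuculline 0.81 mg/kg iv; protection against clonic seizures recorded. Line 2: single oral dose of 100 mg/kg, given as percentage of animals protected. ED50 by Litchfield–Wilcoxon; chi-square with Yates correction.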

[14] = test system: Mus musculus; test: yohimbine induced seizures by administrating sc and the compound which do not exhibit at least one clonic seizure within 60 min was recorded; Percentage of protection at 100 mg/kg per os.; assay type: functional; settings: 1 h, route subcutaneous; outline: as §3
[15] = test system: Mus musculus; test: Ability to prevent the tonic extensor component induced by 106.25 mg/kg sc of pentylenetetrazole; assay type: functional; settings: route subcutaneous
[16] = test system: Mus musculus; test: Tested for the abolition of the hand leg tonic extensor component of the seizure induced by a 0.96 mg/kg sc injection of strychnine;Percentage of protection at 100 mg/kg per os.; assay type: functional; outline: as §5
[17] = test system: Mus musculus; test: as §6; assay type: functional; outline: as §2; remark: listed apart in the source
[18] = species on record: Mus musculus; test: as §1; assay type: functional; outline: as §7; remark: listed apart in the source
[19] = test system: Mus musculus; test: Yohimbine induced seizures by administrating sc and the compound which do not exhibit at least one clonic seizure within 60 min was recorded; assay type: functional; settings: 1 h
Outline: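 Mice, 10 per dose, dosed 30 min before yohimbine 45 mg/kg sc. Animals with no clonic seizure within 60 min were counted as protected. ED50 by Litchfield–Wilcoxon; chi-square with Yates correction.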

[20] = test system: Mus musculus; test: Tested for NMDLA induced seizures and protection against full generalized tonic seizures was recorded; Percentage of protection at 30 mg/kg per os.; settings: po
[21] = test system: Mus musculus; test: Tested for NMDLA induced seizures and protection against full generalized tonic seizures was recorded; Percentage of protection at 100 mg/kg per os.; assay type: functional; settings: po; outline: as §4
[22] = species on record: Mus musculus; test: Tested for NMDLA induced seizures and protection against full generalized tonic seizures was recorded; assay type: functional
Outline: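 NMDLA (N-methyl-D,L-aspartate) 345 mg/kg sc injected 30 min after test drug in mice, 10 per dose; protection against full generalized tonic seizures recorded. ED50 by Litchfield–Wilcoxon; chi-square with Yates correction.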

Structure (SMILES): Cc1nnc(NNC(=O)C(C)C)cc1Cc1ccccc1
- percent protection [1]: 0%
- Locomotor activity [2]: -67%

Structure (SMILES): Cc1nn2cnnc2cc1Cc1ccccc1
- ED50 [3]: 63 mg/kg
- percent protection [4]: 0%
- PI [5]: 17.9
- ED50 [6]: 25 mg/kg
- Locomotor activity [7]: 8%
- ED50 [8]: 9.5 mg/kg
- pct protection [9]: 20%
- TD50 [10]: 170 mg/kg
- ED50 [11]: 85 mg/kg

Structure (SMILES): Cc1nn2c(-c3ccccc3)nnc2cc1Cc1ccccc1
- Locomotor activity [7]: 2%
- ED50 [8]: 108 mg/kg

Structure (SMILES): Cc1nnc(NNC(=O)C(C)C)cc1Cc1ccccc1Cl
- % protection at 100 mg/kg [1]: 17%
- Locomotor activity [2]: -57%

Structure (SMILES): Cc1nnc(NNC(=O)N(c2ccccc2)c2ccccc2)cc1Cc1ccccc1
- Locomotor activity [7]: 9%
- % protection at 100 mg/kg [1]: 15%

Structure (SMILES): CCCC(CCC)C(=O)[O-].[Na+] [VALPROATE SODIUM]
- ED50 [4]: 10 mg/kg
- PI [5]: 1.9
- percent protection [6]: 0%
- ED50 [8]: 112 mg/kg
- percent protection [12]: 0%
- pct protection [9]: 20%
- TD50 [10]: 208 mg/kg
- Locomotor activity [2]: -5%

Structure (SMILES): Cc1nnc(NNC(=O)c2ccccc2)cc1Cc1ccccc1
- % protection at 100 mg/kg [1]: 17%
- Locomotor activity [2]: -62%

Structure (SMILES): Cc1nn2c(C)nnc2cc1Cc1ccccc1
- Locomotor activity [7]: 47%
- ED50 [8]: 26 mg/kg

Structure (SMILES): NC(=O)N1c2ccccc2C=Cc2ccccc21 [CARBAMAZEPINE]
- PI [5]: 7.3
- ED50 [6]: 20 mg/kg
- Locomotor activity [7]: 7%
- percent protection [13]: 0%
- ED50 [8]: 5.5 mg/kg
- ED50 [14]: 10 mg/kg
- TD50 [10]: 40 mg/kg
- ED50 [15]: 17.5 mg/kg
- ED50 [11]: 8.5 mg/kg

Structure (SMILES): Cc1nnc(NC(N)=O)cc1Cc1ccccc1
- ED50 [3]: 111 mg/kg
- ED50 [4]: 10 mg/kg
- PI [5]: 13.7
- ED50 [6]: 12.5 mg/kg
- ED50 [8]: 10.2 mg/kg
- pct protection [9]: 20%
- TD50 [10]: 140 mg/kg
- Locomotor activity [2]: -5%
- ED50 [11]: 28 mg/kg

Structure (SMILES): O=C1NC(=O)C(c2ccccc2)(c2ccccc2)N1 [PHENYTOIN]
- ED50 [4]: 10 mg/kg
- percent protection [16]: 0%
- PI [5]: 7.6
- percent protection [6]: 0%
- percent protection [17]: 0%
- ED50 [8]: 4 mg/kg
- percent protection [9]: 0%
- TD50 [10]: 30.5 mg/kg
- Locomotor activity [2]: -16%

Structure (SMILES): Cc1nnc(NNC(=O)Nc2ccccc2)cc1Cc1ccccc1Cl
- % protection at 100 mg/kg [1]: 33%
- Locomotor activity [2]: -3%

Structure (SMILES): Cc1nn2c(NC(=O)c3ccccc3)nnc2cc1Cc1ccccc1
- Locomotor activity [7]: 7%
- ED50 [8]: 35 mg/kg

Structure (SMILES): Cc1nn2cnnc2cc1Cc1ccccc1Cl
- Locomotor activity [7]: 5%
- ED50 [8]: 6 mg/kg

Structure (SMILES): CN1C(=O)CN=C(c2ccccc2)c2cc(Cl)ccc21 [DIAZEPAM]
- PI [5]: 0.7
- ED50 [18]: 0.39 mg/kg
- ED50 [19]: 2.3 mg/kg
- ED50 [8]: 4 mg/kg
- TD50 [10]: 2.8 mg/kg
- ED50 [15]: 0.5 mg/kg
- ED50 [20]: 30 mg/kg
- ED50 [11]: 1.1 mg/kg

Structure (SMILES): Cc1nn2c(N)nnc2cc1Cc1ccc(F)cc1
- ED50 [8]: 43 mg/kg
- Locomotor activity [2]: -15%

Structure (SMILES): Cc1nn2c(N)nnc2cc1Cc1ccccc1Cl
- ED50 [8]: 17.4 mg/kg
- Locomotor activity [2]: -7%

Structure (SMILES): Cc1nn2c(N)nnc2cc1Cc1c(Cl)cccc1Cl
- ED50 [3]: 93 mg/kg
- PI [5]: 44.5
- ED50 [6]: 14 mg/kg
- Locomotor activity [7]: 16%
- ED50 [19]: 76 mg/kg
- ED50 [8]: 9.2 mg/kg
- TD50 [10]: 410 mg/kg
- ED50 [15]: 76 mg/kg
- ED50 [11]: 34.5 mg/kg

Structure (SMILES): Cc1nn2c(C)nnc2cc1Cc1ccccc1Cl
- ED50 [8]: 30.5 mg/kg
- Locomotor activity [2]: -1%

Structure (SMILES): Cc1nn2cnnc2cc1Cc1c(Cl)cccc1Cl
- ED50 [3]: 125 mg/kg
- PI [5]: 14.2
- Locomotor activity [7]: 13%
- ED50 [19]: 150 mg/kg
- ED50 [8]: 6.2 mg/kg
- pct protection [21]: 12.5%
- TD50 [10]: 88 mg/kg
- ED50 [15]: 70 mg/kg
- ED50 [11]: 39.5 mg/kg

Structure (SMILES): CCC1(c2ccccc2)C(=O)NC(=O)NC1=O [PHENOBARBITAL]
- PI [5]: 7.2
- ED50 [18]: 20 mg/kg
- Locomotor activity [7]: 33%
- ED50 [19]: 17 mg/kg
- ED50 [8]: 4.6 mg/kg
- percent protection [12]: 0%
- TD50 [10]: 33 mg/kg
- ED50 [22]: 30 mg/kg
- ED50 [15]: 15 mg/kg

Structure (SMILES): Cc1nn2cc(-c3ccccc3)nc2cc1Cc1ccccc1
- Locomotor activity [7]: 12%
- ED50 [8]: 105 mg/kg

Structure (SMILES): Cc1ccc(Cc2cc3nnc(N)n3nc2C)cc1
- ED50 [8]: 22.5 mg/kg
- Locomotor activity [2]: -8%

Structure (SMILES): Cc1nnc(NNC(=O)Nc2ccccc2)cc1Cc1ccccc1
- percent protection [1]: 0%

Structure (SMILES): Cc1nn2c(N)nnc2cc1Cc1ccccc1
- ED50 [3]: 94 mg/kg
- ED50 [4]: 20 mg/kg
- PI [5]: 36.4
- ED50 [6]: 14 mg/kg
- Locomotor activity [7]: 11%
- ED50 [8]: 22 mg/kg
- pct protection [9]: 20%
- TD50 [10]: > 800 mg/kg
- ED50 [11]: 35 mg/kg
